Data: ChEMBL document CHEMBL3098111, “Discovery of 2,5-diarylnicotinamides as selective orexin-2 receptor antagonists (2-SORAs)” (Bioorg Med Chem Lett, 2013)
The source made the active and inactive calls. No cut-off for these calls is given here.

What was measured:
Bos taurus [1] = species on record: Bos taurus; assay: Inhibition of bovine PKA at 100 uM relative to control
[2] = biological target: Thyrotropin-releasing hormone receptor (Rattus norvegicus) (UniProt Q01717); assay: Inhibition of rat TRH receptor at 10 uM relative to control
Cavia porcellus = species on record: Cavia porcellus; assay: Inhibition of guinea pig adenosine transporter at 1 uM relative to control
[3] = biological target: D(2) dopamine receptor (Homo sapiens) (UniProt P14416); assay: Inhibition of human dopamine D2S receptor at 10 uM relative to control
[4] = biological target: Type-1 angiotensin II receptor (Homo sapiens) (UniProt P30556); assay: Inhibition of human angiotensin AT1 receptor at 10 uM relative to control
Sequence of Type-1 angiotensin II receptor (Homo sapiens) (P30556 whole entry): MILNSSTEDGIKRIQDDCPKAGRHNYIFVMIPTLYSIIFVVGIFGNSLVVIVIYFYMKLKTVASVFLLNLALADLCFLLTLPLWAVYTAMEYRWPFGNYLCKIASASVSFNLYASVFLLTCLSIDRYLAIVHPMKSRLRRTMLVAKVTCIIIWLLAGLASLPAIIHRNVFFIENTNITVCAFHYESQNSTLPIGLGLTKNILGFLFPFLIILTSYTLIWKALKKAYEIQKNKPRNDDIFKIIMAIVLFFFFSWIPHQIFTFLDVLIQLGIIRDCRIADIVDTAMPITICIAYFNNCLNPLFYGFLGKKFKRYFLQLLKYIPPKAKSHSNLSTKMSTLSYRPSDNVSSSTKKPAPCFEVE

[5] = biological target: Beta-1 adrenergic receptor (Homo sapiens) (UniProt P08588); assay: Inhibition of human beta1 adrenergic receptor at 10 uM relative to control
Sequence of Beta-1 adrenergic receptor (Homo sapiens) (P08588 whole entry, looked up): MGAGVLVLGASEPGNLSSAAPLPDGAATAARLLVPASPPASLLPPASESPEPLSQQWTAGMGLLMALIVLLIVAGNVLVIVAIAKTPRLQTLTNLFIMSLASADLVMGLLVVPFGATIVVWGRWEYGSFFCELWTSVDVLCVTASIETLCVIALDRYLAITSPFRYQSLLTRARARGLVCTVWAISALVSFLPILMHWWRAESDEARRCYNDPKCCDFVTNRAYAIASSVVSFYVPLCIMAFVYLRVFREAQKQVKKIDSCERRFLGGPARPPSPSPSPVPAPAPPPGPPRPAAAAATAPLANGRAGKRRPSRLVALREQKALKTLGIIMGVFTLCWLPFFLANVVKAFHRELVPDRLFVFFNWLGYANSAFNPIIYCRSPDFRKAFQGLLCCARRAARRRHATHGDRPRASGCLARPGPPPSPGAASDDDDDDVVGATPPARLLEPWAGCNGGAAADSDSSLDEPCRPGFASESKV

[6] = biological target: Prostaglandin E2 receptor EP1 subtype (Homo sapiens) (UniProt P34995); assay: Inhibition of human prostanoid EP1 receptor at 10 uM relative to control
[7] = biological target: 5-hydroxytryptamine receptor 3A (Homo sapiens) (UniProt P46098); assay: Inhibition of human 5-HT3 receptor at 10 uM relative to control
[8] = biological target: Endothelin receptor type B (Homo sapiens) (UniProt P24530); assay: Inhibition of human ETB receptor at 10 uM relative to control
Sequence of Endothelin receptor type B (Homo sapiens) (P24530 whole entry): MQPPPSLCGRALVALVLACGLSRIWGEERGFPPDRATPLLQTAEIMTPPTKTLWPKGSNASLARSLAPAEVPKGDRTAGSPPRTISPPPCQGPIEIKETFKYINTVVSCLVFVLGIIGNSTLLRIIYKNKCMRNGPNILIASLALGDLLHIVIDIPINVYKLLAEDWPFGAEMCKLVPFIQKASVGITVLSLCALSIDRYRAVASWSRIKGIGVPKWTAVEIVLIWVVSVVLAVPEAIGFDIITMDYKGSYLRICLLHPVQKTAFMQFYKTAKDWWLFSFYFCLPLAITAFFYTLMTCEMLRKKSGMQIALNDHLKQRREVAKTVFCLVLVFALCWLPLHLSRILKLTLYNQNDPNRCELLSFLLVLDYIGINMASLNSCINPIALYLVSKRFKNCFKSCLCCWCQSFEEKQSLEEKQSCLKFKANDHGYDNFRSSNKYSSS

Caspase-3 (Homo sapiens) = Caspase-3 (Homo sapiens) (UniProt P42574); assay: Inhibition of human caspase 3 at 10 uM relative to control
Sequence of Caspase-3 (Homo sapiens) (P42574 29-175 limits assumed): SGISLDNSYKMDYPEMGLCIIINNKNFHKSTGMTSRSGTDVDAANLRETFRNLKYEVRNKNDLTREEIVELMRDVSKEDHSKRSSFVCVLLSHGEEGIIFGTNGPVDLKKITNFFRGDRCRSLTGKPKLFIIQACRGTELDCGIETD
Sequence of Caspase-3 (Homo sapiens) (P42574 176-277 limits assumed): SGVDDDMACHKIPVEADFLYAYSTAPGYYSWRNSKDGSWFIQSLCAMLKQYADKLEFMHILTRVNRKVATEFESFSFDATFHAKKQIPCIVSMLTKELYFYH

[9] = biological target: Prostaglandin E2 receptor EP3 subtype (Homo sapiens) (UniProt P43115); assay: Inhibition of human prostanoid EP3 receptor at 10 uM relative to control
Mu-type opioid receptor [10] = biological target: T1, Mu-type opioid receptor (Homo sapiens, UniProt P35372); assay: Inhibition of human mu opioid receptor at 10 uM relative to control
T1 sequence (P35372 whole entry): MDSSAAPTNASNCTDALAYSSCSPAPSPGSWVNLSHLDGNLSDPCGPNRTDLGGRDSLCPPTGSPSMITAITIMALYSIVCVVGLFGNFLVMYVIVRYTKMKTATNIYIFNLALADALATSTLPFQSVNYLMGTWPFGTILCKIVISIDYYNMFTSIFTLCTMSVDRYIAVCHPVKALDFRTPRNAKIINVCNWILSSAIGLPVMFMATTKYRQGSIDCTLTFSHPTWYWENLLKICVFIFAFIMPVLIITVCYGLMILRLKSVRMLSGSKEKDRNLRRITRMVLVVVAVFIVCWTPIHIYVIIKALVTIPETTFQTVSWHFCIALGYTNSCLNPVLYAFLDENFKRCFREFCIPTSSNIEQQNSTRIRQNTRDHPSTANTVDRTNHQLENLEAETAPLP

Rattus norvegicus [11] = species on record: Rattus norvegicus; assay: Inhibition of rat GABAA chloride channel TBOB binding site at 10 uM relative to control
[12] = biological target: 5-hydroxytryptamine receptor 1B (Rattus norvegicus) (UniProt P28564); assay: Inhibition of rat 5-HT1B receptor at 10 uM relative to control
Sequence of 5-hydroxytryptamine receptor 1B (Rattus norvegicus) (P28564 whole entry): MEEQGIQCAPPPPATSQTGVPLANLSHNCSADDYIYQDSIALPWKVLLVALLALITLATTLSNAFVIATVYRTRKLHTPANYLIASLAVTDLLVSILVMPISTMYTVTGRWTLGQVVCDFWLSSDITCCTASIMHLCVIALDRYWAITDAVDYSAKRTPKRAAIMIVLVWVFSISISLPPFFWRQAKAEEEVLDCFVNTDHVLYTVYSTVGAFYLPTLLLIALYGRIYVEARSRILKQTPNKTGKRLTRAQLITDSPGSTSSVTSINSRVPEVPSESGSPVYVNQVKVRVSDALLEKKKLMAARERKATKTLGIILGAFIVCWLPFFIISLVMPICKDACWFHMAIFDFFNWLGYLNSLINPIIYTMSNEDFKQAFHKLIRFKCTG

[13] = biological target: Interstitial collagenase (Homo sapiens) (UniProt P03956); assay: Inhibition of human MMP-1 at 10 uM relative to control
Sequence of Interstitial collagenase (Homo sapiens) (P03956 whole entry): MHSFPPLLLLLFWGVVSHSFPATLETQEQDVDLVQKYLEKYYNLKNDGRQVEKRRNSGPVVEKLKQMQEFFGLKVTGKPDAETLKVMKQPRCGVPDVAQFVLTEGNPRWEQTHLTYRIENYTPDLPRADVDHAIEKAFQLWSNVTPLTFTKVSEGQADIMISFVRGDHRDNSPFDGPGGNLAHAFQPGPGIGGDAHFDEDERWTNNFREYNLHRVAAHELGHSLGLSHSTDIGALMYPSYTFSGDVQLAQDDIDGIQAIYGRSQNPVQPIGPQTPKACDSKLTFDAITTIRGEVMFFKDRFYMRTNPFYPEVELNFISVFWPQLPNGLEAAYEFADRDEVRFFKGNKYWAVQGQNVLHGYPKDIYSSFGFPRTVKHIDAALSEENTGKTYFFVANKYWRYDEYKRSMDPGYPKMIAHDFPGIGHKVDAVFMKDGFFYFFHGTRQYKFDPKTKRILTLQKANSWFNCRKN

[14] = biological target: B1 bradykinin receptor (Homo sapiens) (UniProt P46663); assay: Inhibition of human bradykinin B1 receptor at 10 uM relative to control
Sequence of B1 bradykinin receptor (Homo sapiens) (P46663 whole entry): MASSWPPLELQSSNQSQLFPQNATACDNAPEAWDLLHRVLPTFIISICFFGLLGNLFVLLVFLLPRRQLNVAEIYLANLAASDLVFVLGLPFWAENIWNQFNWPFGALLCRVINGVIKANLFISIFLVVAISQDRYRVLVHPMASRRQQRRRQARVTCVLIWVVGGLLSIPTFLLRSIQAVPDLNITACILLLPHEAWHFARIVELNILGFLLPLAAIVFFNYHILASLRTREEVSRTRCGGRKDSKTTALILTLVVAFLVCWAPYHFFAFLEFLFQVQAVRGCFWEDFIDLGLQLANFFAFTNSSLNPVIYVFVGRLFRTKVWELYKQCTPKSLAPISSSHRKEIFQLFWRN

Bos taurus [15] = species on record: Bos taurus; assay: Inhibition of bovine PDE6 at 100 uM relative to control
[16] = biological target: Glutamate NMDA receptor (Rattus norvegicus) (UniProt P35439+Q00959+Q00960+Q00961+Q62645+Q8VHN2+Q9R1M7); assay: Inhibition of rat NMDA receptor glycine binding site at 10 uM relative to control; type: protein-complex assay
[17] = biological target: Histamine H3 receptor (Homo sapiens) (UniProt Q9Y5N1); assay: Inhibition of human histamine H3 receptor at 10 uM relative to control
[18] = biological target: T2, 5-hydroxytryptamine receptor 1A (Homo sapiens) (UniProt P08908); assay: Inhibition of human 5-HT1A receptor at 10 uM relative to control
T2 sequence (whole entry): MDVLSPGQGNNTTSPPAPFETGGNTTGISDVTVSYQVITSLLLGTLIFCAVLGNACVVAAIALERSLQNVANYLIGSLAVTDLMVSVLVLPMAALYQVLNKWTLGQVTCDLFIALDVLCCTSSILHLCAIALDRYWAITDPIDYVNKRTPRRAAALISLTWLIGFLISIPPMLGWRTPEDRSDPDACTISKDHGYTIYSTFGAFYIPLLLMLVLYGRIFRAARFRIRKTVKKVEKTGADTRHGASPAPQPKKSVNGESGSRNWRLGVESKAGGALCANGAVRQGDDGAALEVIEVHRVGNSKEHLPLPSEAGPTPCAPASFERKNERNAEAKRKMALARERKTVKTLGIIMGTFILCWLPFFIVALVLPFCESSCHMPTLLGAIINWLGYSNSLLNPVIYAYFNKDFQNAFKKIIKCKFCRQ

[19] = biological target: D(1A) dopamine receptor (Homo sapiens) (UniProt P21728); assay: Inhibition of human dopamine D1 receptor at 10 uM relative to control
[20] = biological target: 5-hydroxytryptamine receptor 2B (Homo sapiens, UniProt P41595); assay: Inhibition of human 5-HT2B receptor at 1 uM relative to control
Sequence of 5-hydroxytryptamine receptor 2B (P41595 whole entry): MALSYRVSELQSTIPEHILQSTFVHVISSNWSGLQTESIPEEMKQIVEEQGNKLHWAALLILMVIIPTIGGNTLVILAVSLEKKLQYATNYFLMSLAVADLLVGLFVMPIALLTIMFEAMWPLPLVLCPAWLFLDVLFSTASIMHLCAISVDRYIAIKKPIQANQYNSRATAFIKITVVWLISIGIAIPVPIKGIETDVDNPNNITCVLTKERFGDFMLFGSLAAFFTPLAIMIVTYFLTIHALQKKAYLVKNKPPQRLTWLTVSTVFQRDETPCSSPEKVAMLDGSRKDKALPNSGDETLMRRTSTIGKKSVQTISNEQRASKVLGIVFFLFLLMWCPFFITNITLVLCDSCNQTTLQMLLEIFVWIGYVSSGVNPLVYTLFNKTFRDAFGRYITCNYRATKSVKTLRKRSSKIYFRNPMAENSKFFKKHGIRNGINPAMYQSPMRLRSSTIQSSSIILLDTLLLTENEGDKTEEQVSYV

[21] = biological target: Delta-type opioid receptor (Homo sapiens) (UniProt P41143); assay: Inhibition of human delta opioid receptor at 10 uM relative to control
[22] = biological target: D(1B) dopamine receptor (Homo sapiens) (UniProt P21918); assay: Inhibition of human dopamine D5 receptor at 10 uM relative to control
[23] = biological target: Type-2 angiotensin II receptor (Homo sapiens) (UniProt P50052); assay: Inhibition of human angiotensin AT2 receptor at 10 uM relative to control
[24] = biological target: Alpha-2C adrenergic receptor (Homo sapiens) (UniProt P18825); assay: Inhibition of human alpha2C adrenergic receptor at 10 uM relative to control
Oryctolagus cuniculus = species on record: Oryctolagus cuniculus; assay: Inhibition of rabbit monoamine transporter at 0.1 uM relative to control
[25] = biological target: Beta-3 adrenergic receptor (Homo sapiens) (UniProt P13945); assay: Inhibition of human beta3 adrenergic receptor at 10 uM relative to control
[26] = biological target: Tyrosine-protein phosphatase non-receptor type 1 (Homo sapiens) (UniProt P18031); assay: Inhibition of human PTP1B at 10 uM relative to control
Sequence of Tyrosine-protein phosphatase non-receptor type 1 (Homo sapiens) (P18031 whole entry): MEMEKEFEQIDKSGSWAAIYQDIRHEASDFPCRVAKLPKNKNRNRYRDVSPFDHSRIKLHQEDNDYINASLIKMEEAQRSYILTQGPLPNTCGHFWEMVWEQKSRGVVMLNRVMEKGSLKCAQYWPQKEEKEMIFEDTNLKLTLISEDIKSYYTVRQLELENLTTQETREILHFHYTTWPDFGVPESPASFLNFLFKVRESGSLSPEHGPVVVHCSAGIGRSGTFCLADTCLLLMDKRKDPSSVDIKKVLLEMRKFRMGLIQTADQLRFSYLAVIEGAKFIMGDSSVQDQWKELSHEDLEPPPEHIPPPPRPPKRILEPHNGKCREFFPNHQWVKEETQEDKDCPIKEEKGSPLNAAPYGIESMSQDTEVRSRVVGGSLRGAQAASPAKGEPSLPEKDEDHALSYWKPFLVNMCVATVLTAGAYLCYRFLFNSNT

Gallus gallus = species on record: Gallus gallus; assay: Inhibition of chicken MT receptor at 10 uM relative to control
[27] = biological target: Peroxisome proliferator-activated receptor alpha (Homo sapiens) (UniProt Q07869); assay: Inhibition of human PPARalpha at 10 uM relative to control
Rattus norvegicus [28] = species on record: Rattus norvegicus; assay: Inhibition of rat 5-HT2 receptor at 10 uM relative to control
[29] = biological target: T2, 5-hydroxytryptamine receptor 1A (Homo sapiens); assay: Inhibition of human 5-HT1A receptor at 10 nM relative to control
[30] = biological target: cGMP-dependent 3',5'-cyclic phosphodiesterase (Homo sapiens) (UniProt O00408); assay: Inhibition of human PDE2 at 100 uM relative to control
Mu-type opioid receptor [31] = biological target: T1, Mu-type opioid receptor; assay: Inhibition of human mu opioid receptor at 0.1 uM relative to control
Rattus norvegicus [32] = assay: Antiinsomnic activity in rat EEG model assessed as increase in delta sleep time at 15 mg/kg, po; type: functional, organism-based; set-up: dose 15 mg/kg
Method in brief: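 Rats with EEG telemetry given 15 mg/kg orally during their active period, vehicle 20% Vitamin E TPGS in water. Sleep architecture (active wake, light sleep, delta and REM sleep) scored from EEG.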

[33] = biological target: Neuropeptide Y receptor type 1 (Homo sapiens) (UniProt P25929); assay: Inhibition of human neuropeptide YY1 receptor at 10 uM relative to control
[34] = biological target: Neuropeptide Y receptor type 2 (Homo sapiens) (UniProt P49146); assay: Inhibition of human neuropeptide YY2 receptor at 10 uM relative to control
Sequence of Neuropeptide Y receptor type 2 (Homo sapiens) (P49146 whole entry): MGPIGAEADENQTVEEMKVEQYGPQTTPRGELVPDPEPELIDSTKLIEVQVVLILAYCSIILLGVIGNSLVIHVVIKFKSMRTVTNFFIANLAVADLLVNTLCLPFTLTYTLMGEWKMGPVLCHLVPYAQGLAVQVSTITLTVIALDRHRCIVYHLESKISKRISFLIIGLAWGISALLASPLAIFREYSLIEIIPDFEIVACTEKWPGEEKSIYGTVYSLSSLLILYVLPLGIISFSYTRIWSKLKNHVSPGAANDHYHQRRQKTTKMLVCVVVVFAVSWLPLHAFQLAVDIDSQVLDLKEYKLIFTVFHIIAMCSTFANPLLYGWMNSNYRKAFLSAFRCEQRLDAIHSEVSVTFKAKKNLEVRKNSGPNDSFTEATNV

[35] = biological target: Substance-P receptor (Homo sapiens) (UniProt P25103); assay: Inhibition of human NK1 receptor at 10 uM relative to control
Sequence of Substance-P receptor (Homo sapiens) (P25103 whole entry): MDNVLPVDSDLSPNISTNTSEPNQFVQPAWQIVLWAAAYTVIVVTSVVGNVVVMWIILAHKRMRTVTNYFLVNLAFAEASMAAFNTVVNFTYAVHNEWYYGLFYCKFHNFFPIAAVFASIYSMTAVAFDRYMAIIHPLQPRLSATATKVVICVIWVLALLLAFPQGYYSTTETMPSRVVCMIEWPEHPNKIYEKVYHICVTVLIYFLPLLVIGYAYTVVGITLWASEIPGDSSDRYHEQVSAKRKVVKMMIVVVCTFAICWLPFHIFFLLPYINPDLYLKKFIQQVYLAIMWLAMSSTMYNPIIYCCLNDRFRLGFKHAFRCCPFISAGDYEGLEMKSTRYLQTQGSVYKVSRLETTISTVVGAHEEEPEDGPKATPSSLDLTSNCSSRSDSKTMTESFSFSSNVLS

In the case of `COc1ccc(CNC(=O)c2cc(-c3cc(Cl)cc(Cl)c3)cnc2-c2cccnc2)cc1OC`, the inhibition (Bos taurus [1]) is reported as -7%, the inhibition [2] is reported as -3% and the inhibition (Cavia porcellus) is reported as 32%. The inhibition [3] was -2%, the inhibition [4] was 14% and the inhibition [5] was 9%. The inhibition [6] was 10%, the inhibition [7] was -3% and the inhibition [8] was 8%. For the same compound, the inhibition (Caspase-3 (Homo sapiens)) was -1%, the inhibition [9] was 19% and the inhibition (Mu-type opioid receptor [10]) was 62%. It also gave an inhibition (Rattus norvegicus [11]) of 8%, an inhibition [12] of 73% and an inhibition [13] of 4%. For the same compound, the inhibition [14] was 3%, the inhibition (Bos taurus [15]) was 16% and the inhibition [16] was 9%. For the same compound, the inhibition [17] was -3%, the inhibition [18] was 69% and the inhibition [19] was 2%. It also gave an inhibition [20] of 52%, an inhibition [21] of 8% and an inhibition [22] of 3%. For the same compound, the inhibition [23] was 18%, the inhibition [24] was 5% and the inhibition (Oryctolagus cuniculus) was 7%. For the same compound, the inhibition [25] was 24%, the inhibition [26] was 1% and the inhibition (Gallus gallus) was 22%. The inhibition [27] was 5%, the inhibition (Rattus norvegicus [28]) was 17% and the inhibition [29] was 2%. The inhibition [30] was 4%, the inhibition (Mu-type opioid receptor [31]) was -3% and the Activity (Rattus norvegicus [32]) was “Active”. For the same compound, the inhibition [33] was 23%, the inhibition [34] was 0% and the inhibition [35] was 26%.
